This is an account of results in ChEMBL document CHEMBL1130142, “(S)-spiro[(1,3-diazacyclopent-1-ene)-5,2'-(7'-methyl-1',2',3',4'- tetrahydronaphthalene)]: resolution, stereospecific synthesis, and preliminary pharmacological characterization as a partial alpha-adrenergic agonist” (J Med Chem, 1997).

SMILES strings stand for the structures.

The species entered for assay [1] is Canis familiaris. As to the kind of experiment: Effective concentration of compound in isolated canine saphenous vein. As to conditions: Canis lupus familiaris. Type of assay: functional. The method in brief: (§1)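 Isolated canine blood vessels (saphenous vein without endothelium; femoral artery) exposed to increasing agonist concentrations; contractile responses measured.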

The species entered for assay [2] is Canis familiaris. As to the kind of experiment: Effective Concentration compound in isolated canine femoral artery. Type of assay: functional. To be noted: Canis lupus familiaris. Summed up:
as §1

The test system of assay [3] is Rattus norvegicus. As to the kind of experiment: Concentration which increases the arterial blood pressure by 20 mmHg in the pithed rat in vivo by intravenous administration. Type of assay: functional, Artery.
For assay [4], the species on record is Canis familiaris. The experiment in a line: Maximum contractile response expressed as percentage (mean) of the maximal contraction to KCl (100 mM) in the isolated femoral artery.
Assay [5] is filed under the species Rattus norvegicus. The experiment in a line: The maximal pressure response caused by the compound in pithed rat. In kind it is functional.
Assay [6] is filed under the species Canis familiaris. The experiment in a line: Maximum contractile response expressed as percentage (mean) of the maximal contraction to KCl (100 mM) in the isolated saphenous vein.
The species named for assay [7] is Canis familiaris. The description is as above. The source holds these as a separate data set.
For assay [8], the species on record is Canis familiaris. As to the kind of experiment: Maximum contractile response expressed as percentage (mean) of the maximal contraction to KCl (100 mM) in the isolated femoral artery. This is another data set of the same source.
Assay [9] can be described thus: C20 ratio was determined in the presence or absence of 1 mg of yohimbine for the compound which are indicative of the contribution of alpha-2 adnergic mechanisms to the pressor response. Type of assay: functional. Summed up:
(§2)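 Pithed rats received test compound as cumulative iv doses, and mean arterial pressure was recorded. C20 is the iv dose (µg/kg) that raises arterial pressure by 20 mmHg (mean ± SEM, n = 5). The same cumulative doses were repeated 10 min after iv prazosin 100 µg/kg or iv yohimbine 1 mg/kg. The ratio is C20 without antagonist over C20 with antagonist.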

Assay [10] can be described thus: C20 ratio was determined in the presence or absence of 0.1 mg of prazosin for the compound which are indicative of the contribution of alpha-1 adnergic mechanisms to the pressor response. In kind it is functional. The method in brief:
as §2

On to `Cc1ccc2c(c1)CC1(CC2)CN=CN1` (stereo unspecified), for which the 50% effective concentration (EC50) in assay [1] was 0.36 µM; in assay [2] it was > 3 µM. Also, the C20 in assay [3] was 6.7 µg/kg. In addition, the Emax in assay [4] amounted to 7.7; in [6] it was 68.5. Moreover, the Max in assay [5] is reported as 112 mmHg.

As for `Cc1ccc2c(c1)C[C@@]1(CC2)CN=CN1`, the Emax in assay [7] turned out to be 78.3; in assay [8], 15.8. For the same compound, the 50% effective concentration (EC50) in assay [1] was 0.22 µM; in [2], > 3 µM. Moreover, in [3], the C20 is 5.8 µg/kg. In [5], this compound came in with a Max of 106 mmHg.

Turning to `FC(F)(F)c1ccc(Cl)c(NC2=NCCN2)c1`, the figures for the 50% effective concentration (EC50) in assay [1] and in assay [2] were 2.02 µM and 10.9 µM, respectively. Besides, the Ratio in assay [9] is 1.8; in assay [10] it was 16. In assay [3], this compound returned a C20 of 8.6 µg/kg. Also, the Emax in assay [4] was 19.7; in [6] it was 54.4. Further, the Max in [5] is given as 129 mmHg.

Turning to `Cc1ccc2c(c1)C[C@]1(CC2)CN=CN1`, the concentration giving a half-maximal response (EC50) in assay [1] is 2.8 µM; in assay [2] it was > 3 µM. The compound further showed a C20 in assay [3] of 44.8 µg/kg. Also, the Emax in [4] is listed as 8.4; in [6], 39.4. The Max in [5] is 109 mmHg.
